According to ChEMBL document CHEMBL1250476, “Synthesis and antifungal evaluation of novel triazole derivatives as inhibitors of cytochrome P450 14alpha-demethylase” (2010):
In brackets after ≈: the same amount, converted by molar mass.

Key:
Format in all cases: functional
[1] = tested on: Candida tropicalis; test: Antifungal activity against Candida tropicalis by micro-broth dilution method
Summary of the method: (§1)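 MIC80 by broth microdilution in 96-well format following NCCLS. Compounds were dissolved in DMSO, serially diluted in growth medium, inoculated and incubated at 35 °C. The endpoint was the first well with about 80% growth reduction versus the drug-free well. Values are means of three replicate tests.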

[2] = tested on: Kluyveromyces marxianus; test: Antifungal activity against Candida kefyr by micro-broth dilution method; summary of the method: as §1
[3] = tested on: Candida albicans; test: Antifungal activity against Candida albicans SC5314 after 24 hrs by micro-broth dilution method; settings: SC5314, 24 h
Summary of the method: (§2)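 Broth microdilution per NCCLS on Candida albicans. Compounds were dissolved in DMSO, serially diluted in growth medium, inoculated and incubated at 35 °C. Growth was read at 24 h, and MIC80 was taken as the first well with about 80% growth reduction relative to the drug-free control. Values are the mean of three replicates.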

[4] = tested on: Candida parapsilosis; test: Antifungal activity against Candida parapsilosis by micro-broth dilution method; settings: Lodderomyces parapsilosis; summary of the method: as §1
[5] = tested on: Trichophyton rubrum; test: Antifungal activity against Trichophyton rubrum by micro-broth dilution method; summary of the method: as §1
[6] = tested on: Cryptococcus neoformans; test: Antifungal activity against Cryptococcus neoformans after 72 hrs by micro-broth dilution method
Summary of the method: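 Cryptococcus neoformans tested by NCCLS micro-broth dilution. Compounds were dissolved in DMSO, serially diluted in medium, inoculated and incubated at 35 °C. MIC80 was read at 72 h as the first well showing approximately 80% growth reduction compared with the drug-free well. Values are the mean of three replicate tests.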

[7] = tested on: Aspergillus fumigatus; test: Antifungal activity against Aspergillus fumigatus by micro-broth dilution method; summary of the method: as §1
[8] = tested on: Candida albicans; test: Antifungal activity against Candida albicans Y0109 after 24 hrs by micro-broth dilution method; settings: Y0109, 24 h; summary of the method: as §2

## OC(CN(Cc1cn(Cc2cccc(Cl)c2)nn1)C1CC1)(Cn1cncn1)c1ccc(F)cc1F (stereo unspecified)
[1]
  MIC: 4 µg/mL (≈ 8 µM)
[2]
  MIC: 0.0156 µg/mL (≈ 0.0312 µM)
[3]
  MIC: 1 µg/mL (≈ 2 µM)
[4]
  MIC: 8 µg/mL (≈ 16 µM)
[5]
  MIC: 4 µg/mL (≈ 8 µM)
[6]
  MIC: 64 µg/mL (≈ 128 µM)
[7]
  MIC: > 64 µg/mL
[8]
  MIC: 0.0156 µg/mL (≈ 0.0312 µM)

## OC(CN(Cc1cn(Cc2ccc(Cl)cc2)nn1)C1CC1)(Cn1cncn1)c1ccc(F)cc1F (stereo unspecified)
[1]
  MIC: 0.5 µg/mL (≈ 1 µM)
[2]
  MIC: 0.0156 µg/mL (≈ 0.0312 µM)
[3]
  MIC: 0.25 µg/mL (≈ 0.5 µM)
[4]
  MIC: 2 µg/mL (≈ 4 µM)
[5]
  MIC: 2 µg/mL (≈ 4 µM)
[6]
  MIC: 16 µg/mL (≈ 32 µM)
[7]
  MIC: > 64 µg/mL
[8]
  MIC: 0.25 µg/mL (≈ 0.5 µM)

## OC(CN(Cc1cn(Cc2ccccc2Br)nn1)C1CC1)(Cn1cncn1)c1ccc(F)cc1F (stereo unspecified)
[1]
  MIC: 2 µg/mL (≈ 3.67 µM)
[2]
  MIC: 0.0625 µg/mL (≈ 0.115 µM)
[3]
  MIC: 0.25 µg/mL (≈ 0.459 µM)
[4]
  MIC: 2 µg/mL (≈ 3.67 µM)
[5]
  MIC: 2 µg/mL (≈ 3.67 µM)
[6]
  MIC: 64 µg/mL (≈ 118 µM)
[7]
  MIC: > 64 µg/mL
[8]
  MIC: 16 µg/mL (≈ 29.4 µM)

## OC(CN(Cc1cn(Cc2cccc(Br)c2)nn1)C1CC1)(Cn1cncn1)c1ccc(F)cc1F (stereo unspecified)
[1]
  MIC: 4 µg/mL (≈ 7.35 µM)
[2]
  MIC: 0.0625 µg/mL (≈ 0.115 µM)
[3]
  MIC: 0.0156 µg/mL (≈ 0.0287 µM)
[4]
  MIC: 0.25 µg/mL (≈ 0.459 µM)
[5]
  MIC: 0.25 µg/mL (≈ 0.459 µM)
[6]
  MIC: 0.25 µg/mL (≈ 0.459 µM)
[7]
  MIC: > 64 µg/mL
[8]
  MIC: 0.0156 µg/mL (≈ 0.0287 µM)

## OC(CN(Cc1cn(Cc2ccc(Br)cc2)nn1)C1CC1)(Cn1cncn1)c1ccc(F)cc1F (stereo unspecified)
[1]
  MIC: 0.5 µg/mL (≈ 0.918 µM)
[2]
  MIC: 0.0156 µg/mL (≈ 0.0287 µM)
[3]
  MIC: 0.25 µg/mL (≈ 0.459 µM)
[4]
  MIC: 1 µg/mL (≈ 1.84 µM)
[5]
  MIC: 1 µg/mL (≈ 1.84 µM)
[6]
  MIC: 16 µg/mL (≈ 29.4 µM)
[7]
  MIC: > 64 µg/mL
[8]
  MIC: 0.0156 µg/mL (≈ 0.0287 µM)

## Cc1ccccc1Cn1cc(CN(CC(O)(Cn2cncn2)c2ccc(F)cc2F)C2CC2)nn1 (stereo unspecified)
[1]
  MIC: 4 µg/mL (≈ 8.34 µM)
[2]
  MIC: 0.25 µg/mL (≈ 0.521 µM)
[3]
  MIC: 0.0625 µg/mL (≈ 0.13 µM)
[4]
  MIC: 4 µg/mL (≈ 8.34 µM)
[5]
  MIC: 1 µg/mL (≈ 2.09 µM)
[6]
  MIC: 0.0625 µg/mL (≈ 0.13 µM)
[7]
  MIC: > 64 µg/mL
[8]
  MIC: 0.0156 µg/mL (≈ 0.0325 µM)

## Cc1cccc(Cn2cc(CN(CC(O)(Cn3cncn3)c3ccc(F)cc3F)C3CC3)nn2)c1 (stereo unspecified)
[1]
  MIC: < 0.125 µg/mL
[2]
  MIC: 0.0156 µg/mL (≈ 0.0325 µM)
[3]
  MIC: 0.5 µg/mL (≈ 1.04 µM)
[4]
  MIC: < 0.125 µg/mL
[5]
  MIC: < 0.125 µg/mL
[6]
  MIC: 2 µg/mL (≈ 4.17 µM)
[7]
  MIC: 64 µg/mL (≈ 133 µM)
[8]
  MIC: 0.0156 µg/mL (≈ 0.0325 µM)

## CC(C)N(Cc1cn(Cc2ccccc2F)nn1)CC(O)(Cn1cncn1)c1ccc(F)cc1F (stereo unspecified)
[1]
  MIC: < 0.125 µg/mL
[2]
  MIC: 0.0625 µg/mL (≈ 0.129 µM)
[3]
  MIC: < 0.125 µg/mL
[4]
  MIC: 0.25 µg/mL (≈ 0.515 µM)
[5]
  MIC: < 0.125 µg/mL
[6]
  MIC: 2 µg/mL (≈ 4.12 µM)
[7]
  MIC: > 64 µg/mL
[8]
  MIC: 0.0156 µg/mL (≈ 0.0321 µM)

## CC(C)N(Cc1cn(Cc2cccc(F)c2)nn1)CC(O)(Cn1cncn1)c1ccc(F)cc1F (stereo unspecified)
[1]
  MIC: < 0.125 µg/mL
[2]
  MIC: 0.0625 µg/mL (≈ 0.129 µM)
[3]
  MIC: < 0.125 µg/mL
[4]
  MIC: 0.25 µg/mL (≈ 0.515 µM)
[5]
  MIC: < 0.125 µg/mL
[6]
  MIC: 4 µg/mL (≈ 8.24 µM)
[7]
  MIC: > 64 µg/mL
[8]
  MIC: 0.0156 µg/mL (≈ 0.0321 µM)

## CC(C)N(Cc1cn(Cc2ccc(F)cc2)nn1)CC(O)(Cn1cncn1)c1ccc(F)cc1F (stereo unspecified)
[1]
  MIC: 1 µg/mL (≈ 2.06 µM)
[2]
  MIC: 0.25 µg/mL (≈ 0.515 µM)
[3]
  MIC: 0.25 µg/mL (≈ 0.515 µM)
[4]
  MIC: 4 µg/mL (≈ 8.24 µM)
[5]
  MIC: 2 µg/mL (≈ 4.12 µM)
[6]
  MIC: 8 µg/mL (≈ 16.5 µM)
[7]
  MIC: > 64 µg/mL
[8]
  MIC: 0.25 µg/mL (≈ 0.515 µM)

## CC(C)N(Cc1cn(Cc2ccccc2Cl)nn1)CC(O)(Cn1cncn1)c1ccc(F)cc1F (stereo unspecified)
[1]
  MIC: 1 µg/mL (≈ 1.99 µM)
[2]
  MIC: 0.25 µg/mL (≈ 0.498 µM)
[3]
  MIC: < 0.125 µg/mL
[4]
  MIC: 2 µg/mL (≈ 3.98 µM)
[5]
  MIC: < 0.125 µg/mL
[6]
  MIC: 16 µg/mL (≈ 31.9 µM)
[7]
  MIC: > 64 µg/mL
[8]
  MIC: 0.0039 µg/mL (≈ 0.00777 µM)

## CC(C)N(Cc1cn(Cc2cccc(Cl)c2)nn1)CC(O)(Cn1cncn1)c1ccc(F)cc1F (stereo unspecified)
[1]
  MIC: 2 µg/mL (≈ 3.98 µM)
[2]
  MIC: 0.25 µg/mL (≈ 0.498 µM)
[3]
  MIC: < 0.125 µg/mL
[4]
  MIC: 4 µg/mL (≈ 7.97 µM)
[5]
  MIC: 2 µg/mL (≈ 3.98 µM)
[6]
  MIC: 32 µg/mL (≈ 63.7 µM)
[7]
  MIC: > 64 µg/mL
[8]
  MIC: 0.0156 µg/mL (≈ 0.0311 µM)

## CC(C)N(Cc1cn(Cc2ccc(Cl)cc2)nn1)CC(O)(Cn1cncn1)c1ccc(F)cc1F (stereo unspecified)
[1]
  MIC: 0.5 µg/mL (≈ 0.996 µM)
[2]
  MIC: 0.25 µg/mL (≈ 0.498 µM)
[3]
  MIC: < 0.125 µg/mL
[4]
  MIC: 2 µg/mL (≈ 3.98 µM)
[5]
  MIC: 0.5 µg/mL (≈ 0.996 µM)
[6]
  MIC: 4 µg/mL (≈ 7.97 µM)
[7]
  MIC: > 64 µg/mL
[8]
  MIC: 0.0625 µg/mL (≈ 0.125 µM)

## CC(C)N(Cc1cn(Cc2ccccc2Br)nn1)CC(O)(Cn1cncn1)c1ccc(F)cc1F (stereo unspecified)
[1]
  MIC: < 0.125 µg/mL
[2]
  MIC: 0.0156 µg/mL (≈ 0.0285 µM)
[3]
  MIC: < 0.125 µg/mL
[4]
  MIC: < 0.125 µg/mL
[5]
  MIC: < 0.125 µg/mL
[6]
  MIC: 1 µg/mL (≈ 1.83 µM)
[7]
  MIC: 16 µg/mL (≈ 29.3 µM)
[8]
  MIC: 0.0156 µg/mL (≈ 0.0285 µM)

## CC(C)N(Cc1cn(Cc2cccc(Br)c2)nn1)CC(O)(Cn1cncn1)c1ccc(F)cc1F (stereo unspecified)
[1]
  MIC: 0.25 µg/mL (≈ 0.458 µM)
[2]
  MIC: 0.0039 µg/mL (≈ 0.00714 µM)
[3]
  MIC: 0.25 µg/mL (≈ 0.458 µM)
[4]
  MIC: 0.0156 µg/mL (≈ 0.0285 µM)
[5]
  MIC: 0.0625 µg/mL (≈ 0.114 µM)
[6]
  MIC: 1 µg/mL (≈ 1.83 µM)
[7]
  MIC: > 64 µg/mL
[8]
  MIC: 1 µg/mL (≈ 1.83 µM)

## CC(C)N(Cc1cn(Cc2ccc(Br)cc2)nn1)CC(O)(Cn1cncn1)c1ccc(F)cc1F (stereo unspecified)
[1]
  MIC: 1 µg/mL (≈ 1.83 µM)
[2]
  MIC: 0.25 µg/mL (≈ 0.458 µM)
[3]
  MIC: < 0.125 µg/mL
[4]
  MIC: 4 µg/mL (≈ 7.32 µM)
[5]
  MIC: 1 µg/mL (≈ 1.83 µM)
[6]
  MIC: 8 µg/mL (≈ 14.6 µM)
[7]
  MIC: > 64 µg/mL
[8]
  MIC: 0.0625 µg/mL (≈ 0.114 µM)

## Cc1ccc(Cn2cc(CN(CC(O)(Cn3cncn3)c3ccc(F)cc3F)C(C)C)nn2)cc1 (stereo unspecified)
[1]
  MIC: 0.25 µg/mL (≈ 0.519 µM)
[2]
  MIC: 1 µg/mL (≈ 2.08 µM)
[3]
  MIC: 1 µg/mL (≈ 2.08 µM)
[4]
  MIC: 2 µg/mL (≈ 4.15 µM)
[5]
  MIC: 0.25 µg/mL (≈ 0.519 µM)
[6]
  MIC: 8 µg/mL (≈ 16.6 µM)
[7]
  MIC: > 64 µg/mL
[8]
  MIC: 0.0625 µg/mL (≈ 0.13 µM)
